In publication PMC3722612 (Archives of biochemistry and biophysics, 2013):

What was measured:
[1] = system: CC(=O)N[C@H]1[C@@H](OP(=O)(O)OP(=O)(O)OC[C@H]2O[C@@H](n3ccc(=O)[nH]c3=O)[C@H](O)[C@@H]2O)O[C@H](C)[C@@H](N)[C@@H]1O; assay: purified protein; conditions: conditions not stated separately for this enzyme
[2] = system: CC(=O)SCCNC(=O)CCNC(=O)[C@H](O)C(C)(C)COP(=O)(O)OP(=O)(O)OC[C@H]1O[C@@H](n2cnc3c(N)ncnc32)[C@H](O)[C@@H]1OP(=O)(O)O; assay: purified protein; conditions: conditions not stated separately for this enzyme
[3] = system: CC(=O)N[C@H]1[C@@H](OP(=O)(O)OP(=O)(O)OC[C@H]2O[C@@H](n3ccc(=O)[nH]c3=O)[C@H](O)[C@@H]2O)O[C@H](C)C(=O)[C@@H]1O; assay: purified protein; conditions: conditions not stated separately for this enzyme
[4] = system: N[C@@H](CCC(=O)O)C(=O)O; assay: purified protein; conditions: conditions not stated separately for this enzyme
[5] = molecular target: WeeH (Acinetobacter baumannii, UniProt V5RC66); assay: radioactive transfer to Und-P, organic extraction; type: biochemical; conditions: undecaprenyl phosphate, 50 mM MgCl2, 30 mM Tris-acetate pH 8.0, 1% Triton X-100, 3% DMSO, 25 °C
[6] = system: WeeI; assay: continuous DTNB; type: biochemical, Acinetobacter baumannii; conditions: AcCoA saturating, 5 mM MgCl2, 50 mM HEPES pH 7.4, 25 °C
Method in brief: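 AcCoA and UDP-4-amino varied separately, the other held saturating; AcCoA Km taken at 4 mM UDP-4-amino. Initial rates from the linear portion over 5 min; duplicates; background without UDP-4-amino subtracted.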

Compound	Km [1]	kcat [1]	kcat/Km [1]	Km [2]	kcat [2]	kcat/Km [2]	also measured
PglB-ATD (Neisseria gonorrhoeae FA 1090)	192 ± 26 µM	2000 ± 82 s⁻¹	1e+07 M⁻¹ s⁻¹	338 ± 47 µM	2300 ± 110 s⁻¹	6.9e+06 M⁻¹ s⁻¹	
PglE (Campylobacter jejuni subsp. jejuni NCTC 11168 = ATCC 700819)							Km [3]: 366 ± 57 µM; kcat [3]: 2.4 ± 0.1 s⁻¹; kcat/Km [3]: 6600 M⁻¹ s⁻¹; Km [4]: 11,000 ± 340 μM; kcat [4]: 0.028 ± 0.0003 s⁻¹; kcat/Km [4]: 2.6 M⁻¹ s⁻¹
CC(=O)N[C@H]1[C@@H](OP(=O)(O)OP(=O)(O)OC[C@H]2O[C@@H](n3ccc(=O)[nH]c3=O)[C@H](O)[C@@H]2O)O[C@H](C)[C@@H](NC(C)=O)[C@@H]1O [UDP-diNAcBac, UDP-2,4-diacetamido-2,4,6-trideoxy-α-D-glucose]							radioactive transfer to Und-P, organic extraction [5]: This phosphoglycosyltransferase exhibited clear selectivity for UDP-diNAcBac over all other UDP-sugars
PglD (Campylobacter jejuni subsp. jejuni NCTC 11168 = ATCC 700819)	311 ± 23 µM	12000 ± 380 s⁻¹	4e+07 M⁻¹ s⁻¹	194 ± 30 µM	11000 ± 500 s⁻¹	5.5e+07 M⁻¹ s⁻¹	
CC(=O)N[C@H]1[C@@H](OP(=O)(O)OP(=O)(O)OC[C@H]2O[C@@H](n3ccc(=O)[nH]c3=O)[C@H](O)[C@@H]2O)O[C@H](C)[C@@H](N)[C@@H]1O [UDP-4-amino, UDP-2-acetamido-4-amino-2,4,6-trideoxy-α-D-glucose]							Km [6]: 4300 ± 140 µM
